One data set concerns the target CXCR4 (Homo sapiens, UniProt P61073). Put plainly: Chemokine-induced calcium signalling assay. The data set is classed as cell-based. To be noted: read-out: Ca^2+ flux IC50 CXCR4; CXCR4-positive U87 cell line, CXCL12 (SDF-1) induced Ca^2+ signalling, triplicate average.
Data set [1] can be described thus: Cyclic voltammetry of copper acetate complexes. The data set is classed as physicochemical. To be noted: 1 mM in acetonitrile, 0.1 M TBAPF6, 200 mV/s, vs SHE. The essentials: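 Working electrode was a Pt button, with a Pt-wire counter electrode and an Ag-wire pseudo-reference electrode. Tests were run under N2. Potentials were referenced to SHE using ferrocene as an internal standard (+0.400 V versus SHE). Samples were Cu2+ acetate complexes.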

CXCR4, sequence (P61073 whole entry): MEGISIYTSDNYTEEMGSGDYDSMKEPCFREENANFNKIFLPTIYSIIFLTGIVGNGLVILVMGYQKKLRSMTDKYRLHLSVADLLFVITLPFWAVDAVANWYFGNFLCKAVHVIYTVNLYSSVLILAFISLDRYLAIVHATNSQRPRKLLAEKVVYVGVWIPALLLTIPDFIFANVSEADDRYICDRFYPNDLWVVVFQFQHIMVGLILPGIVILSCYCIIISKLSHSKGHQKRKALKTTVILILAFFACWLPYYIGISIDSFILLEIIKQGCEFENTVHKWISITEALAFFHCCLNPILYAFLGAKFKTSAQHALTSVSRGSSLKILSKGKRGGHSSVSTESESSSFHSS

The term IC50 denotes the point on the concentration scale where inhibition reaches its midpoint. As for `CC(=O)[O-].[Cu+2].c1ccc(CN2CCCN3CCN(CCCN(Cc4ccccc4)CC3)CC2)cc1` [[Cu5(OAc)]^+], at CXCR4, the IC50 came to 156 nM. Moreover, in data set [1], the “Eox (Cu^2+/3+)” value is reported as “+1.516 V” and the “Ered (Cu^2+/+)” value is on record as −0.641 V. The “Eox (^Cu+/2+)” value in data set [1] (return oxidation) is reported as −0.156 V.

The record behind these values is paper PMC5224883 (Chemistry (Weinheim an der Bergstrasse, Germany), 2016).
